From ChEMBL document CHEMBL4825662 (J Med Chem, 2021)
The source made the active and inactive calls. The rule behind the calls is not given here.

How the values were obtained:
[1] = Protein binding in rat plasma assessed as unbound fraction at 5 uM by LC-MS/MS analysis based equilibrium dialysis method; type: ADME, cell-free
[2] = Protein binding in human plasma assessed as unbound fraction at 5 uM by LC-MS/MS analysis based equilibrium dialysis method; type: ADME, cell-free
[3] = Intrinsic clearance in Sprague-Dawley rat liver microsomes preincubated followed by NADPH addition and measured up to 45 mins by LC-MS/MS analysis; type: ADME, Microsome
[4] = Oral bioavailability in Sprague-Dawley rat at 10 mg/kg administered via gavage measured after 0.02 to 24 hrs by tandem liquid chromatography/mass spectrometry; type: ADME, organism-based; conditions: in vivo, time 0.02-24 hrs
How it was run: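 Male Sprague–Dawley rats (200–250 g), 3 per route. IV bolus at 1 mg/kg, 1 mg/mL in 40:60 dimethylacetamide/saline; oral gavage at 5 or 10 mg/kg, 5 mg/mL in 1% methyl cellulose, 0.1% Tween 80 in water. Serial blood at 0.02–24 h (ten points) into heparin, spun at 4 °C, plasma frozen; acetonitrile protein precipitation, ESI LC-MS/MS with matrix curve and internal standards.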

[5] = Intrinsic clearance in Beagle dog hepatocytes at 3 uM assessed per million cells measured up to 60 mins by LC-MS/MS analysis; type: ADME, cell-based, Canis lupus familiaris, Hepatocyte; conditions: read-out: CLH
[6] = Cytotoxicity against human Hep2 cells; type: cell-based; conditions: HEp-2 cells
How it was run: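 Hep2 cells were cultured in parallel with the plaque assays at compound concentrations of 0.01 nM to 100 μM. Viability was read by MTT, CellTox green or CellTiter-Glo.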

[7] = Half life in CD1 mouse at 1 mg/kg, iv measured after 0.03 to 24 hrs by UHPLC-TOF method; type: ADME, organism-based; conditions: in vivo, time 0.03-24 hrs
[8] = Half life in Beagle dog at 0.3 mg/kg, iv measured after 0.03 to 24 hrs by UHPLC-TOF method; type: ADME, organism-based, Canis lupus familiaris; conditions: in vivo, time 0.03-24 hrs
How it was run: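 Dogs dosed IV as a suspension of amorphous solid. Serial blood at 2, 5, 15 min and 1, 2, 4, 8, 12, 24 h into heparinized tubes, centrifuged at 4 °C for 10 min at 3000g. Plasma snap-frozen and stored at −20 °C, then analysed by UHPLC-TOF.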

[9] = Half life in Sprague-Dawley rat at 10 mg/kg, po measured after 0.25 to 24 hrs by UHPLC-TOF method; type: ADME, organism-based; conditions: in vivo, time 0.25-24 hrs
[10] = Tmax in Sprague-Dawley rat at 10 mg/kg, po measured after 0.02 to 24 hrs by UHPLC-TOF method; type: ADME, organism-based; conditions: in vivo, 10 mg/kg, time 0.02-24 hrs
[11] = Tmax in Sprague-Dawley rat at 50 mg/kg, po measured after 0.02 to 24 hrs by UHPLC-TOF method; type: ADME, organism-based; conditions: in vivo, time 0.02-24 hrs
[12] = Cmax in CD1 mouse at 10 mg/kg, po measured after 0.083 to 24 hrs by UHPLC-TOF method; type: ADME, organism-based; set-up: route oral, time 0.083-24 hrs, dose 10 mg/kg; conditions: in vivo
[13] = Cmax in Beagle dog at 3 mg/kg, po measured after 0.03 to 24 hrs by UHPLC-TOF method; type: ADME, organism-based, Canis lupus familiaris; set-up: route oral, dose 3 mg/kg, time 0.03-24 hrs; conditions: in vivo
[14] = Oral bioavailability in Sprague-Dawley rat at 50 mg/kg administered via gavage measured after 0.02 to 24 hrs by tandem liquid chromatography/mass spectrometry; type: ADME, organism-based; conditions: in vivo, time 0.02-24 hrs
[15] = Oral bioavailability in Beagle dog at 3 mg/kg measured after 0.03 to 24 hrs by UHPLC-TOF method; type: ADME, organism-based, Canis lupus familiaris; conditions: Beagle, in vivo, time 0.03-24 hrs
How it was run: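 Dogs examined by a veterinary surgeon before each session, fed 2 h post-dose, water ad libitum, dosed as amorphous-solid suspension. Serial blood into heparinized tubes, centrifuged at 4 °C for 10 min at 3000g; plasma snap-frozen at −20 °C. IV sampling 2 min–24 h, oral 15 min–24 h. Plasma analysed by UHPLC-quadrupole-TOF MS.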

Human orthopneumovirus [16] = experiment: Antiviral activity against Respiratory syncytial virus A by Plaque reduction assay; type: functional, organism-based
How it was run: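 RSV A and B laboratory strains and low-passage clinical isolates were used to infect Vero or HepG2 cultures for 48 h with compound at 0.01 nM to 100 μM. Plaques were then detected by immunostaining.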

[17] = test system: Respiratory syncytial virus; experiment: Antiviral activity against Respiratory syncytial virus Memphis 37b infected in human HEp2 cells treated over 10 serial passages by plaque assay; type: functional, organism-based; conditions: HEp-2
[18] = test system: Respiratory syncytial virus; experiment: Antiviral activity against Respiratory syncytial virus Memphis 37b infected in human HEp2 cells by plaque assay; type: functional, organism-based; conditions: HEp-2
[19] = test system: Respiratory syncytial virus; experiment: Antiviral activity against Respiratory syncytial virus Memphis 37b infected in human HEp2 cells assessed as drug resistance by measuring fold change in EC50 treated over 10 serial passages by plaque assay relative to control; type: functional, HEp-2
Human orthopneumovirus [20] = experiment: Antiviral activity against Respiratory syncytial virus A2 infected in Balb/C mouse assessed as reduction in viral titers in lung homogenates at 10 mg/kg, po treated 2 hrs prior to viral infection followed by compound redosing at 24 hrs and measured after 5 days post infection by plaque assay relative to control; type: functional, human respiratory syncytial virus; set-up: scale not given: the % may be the effect or the level left
How it was run: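 Female Balb/C mice aged 7–8 weeks, 6 per group, received two oral doses 2 h before and 24 h after intranasal inoculation with 5 × 10⁶ pfu of RSV A2. Mice were euthanized on day 5. Lung homogenate titers were determined by plaque assay on Vero cells and expressed as a percentage of the control group.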

[21] = Cardiotoxicity in guinea pig assessed as effect on QT interval; type: toxicity, Cavia porcellus
Rattus norvegicus = species: Rattus norvegicus; experiment: Toxicity in rat by micronucleus test; type: functional, organism-based
Human orthopneumovirus [22] = experiment: Antiviral activity against Respiratory syncytial virus A Memphis 37b infected in human assessed as reduction in mean AUC of viral load at 200 mg administered twice daily administered for 5 days by cell-based infectivity assay; type: functional; set-up: scale not given: the % may be the effect or the level left; conditions: time 5 day
How it was run: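 Healthy adult volunteers aged 18–45 with low serum pre-existing RSV-specific antibodies were challenged on day zero with about 4 log10 PFU of RSV-A Memphis 37b. Subjects were randomized into 3 equal groups: 200 mg, 350 mg or placebo twice daily for 5 days, begun after infection was confirmed. Viral load in nasal wash was measured by RT-qPCR or by cell-based infectivity assay, and AUC was compared with placebo.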

Human orthopneumovirus [23] = experiment: Antiviral activity against Respiratory syncytial virus A Memphis 37b infected in human assessed as reduction in nasal mucus weight at 200 to 350 mg administered twice daily administered for 5 days; type: functional, organism-based; conditions: dose 200-350 mg, time 5.0 day
How it was run: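 Healthy adult volunteers aged 18–45, with low pre-existing RSV antibody levels, were challenged on day 0 with about 4 log10 PFU RSV-A Memphis 37b. After infection was confirmed, they were randomised to 200 mg, 350 mg or placebo twice daily for 5 days. Post hoc analysis compared mean daily nasal mucus weight with placebo.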

[24] = Induction of adverse effect in human infected with Respiratory syncytial virus A Memphis 37b assessed as nausea at 200 to 350 mg administered twice daily administered for 5 days; conditions: in vivo, 120 h, dose 200-350 mg, time 5 day
How it was run: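 Challenge study in healthy adults aged 18–45 inoculated with about 4 log10 PFU of RSV-A Memphis 37b. Dosing was 200 or 350 mg twice daily for 5 days after infection was confirmed. Adverse events were monitored daily. ECG, physical examination and urinalysis were done at prespecified time points.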

## NCc1ccc2c(c1)nc(CN1C(=O)C3(CC3)c3ccc(F)cc31)n2CCCC(F)(F)F [SISUNATOVIR]
[1]
  fraction unbound at 5 µM: 0.52
[2]
  fraction unbound at 5 µM: 0.67
[3]
  Microsomal intrinsic clearance: 17 µL/min
[4]
  bioavailability: 102%
[5]
  hepatocyte CLint at 3 µM: 2.4 µL/min/1e6 cells
[6]
  CC50: > 20000 nM
[7]
  half-life: 4.2 h
[8]
  half-life: 12.3 h
[9]
  half-life: 9.9 h
[10]
  Tmax: 2.7 h
[11]
  Tmax: 5.3 h
[12]
  Cmax: 224 ng/mL
[13]
  Cmax: 82.4 ng/mL
[14]
  bioavailability: 132%
[15]
  bioavailability: 44.2%
Human orthopneumovirus [16]
  IC50: 1.4 nM
[17]
  EC50: 89 nM
[18]
  EC50: 1.18 nM
[19]
  fold change (FC): 76
Human orthopneumovirus [20]
  Activity: 92%
[21]
  Activity: Toxic
Rattus norvegicus
  Activity: Not toxic
Human orthopneumovirus [22]
  Activity: 76.42%
Human orthopneumovirus [23]
  Activity: Active
[24]
  Activity: Toxic
